Test results from ChEMBL document CHEMBL4265871, “Novel alkylated azoles as potent antifungals” (Eur J Med Chem, 2017).
In brackets after ≈: the same amount, converted by molar mass.

Experiments:
Assay type in all cases: functional
[1] = tested on: Candida albicans; experiment: Antifungal activity against Candida albicans ATCC 10231 incubated for 48 hrs by modified CLSI M27-A3 protocol based method; settings: ATCC 10231, 48 h; for MIC: read-out: MIC100
Procedure, shortened: (§1)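 For C. albicans ATCC 10231, C. krusei ATCC 6258 and C. parapsilosis ATCC 22019, MIC-0 was read, meaning complete growth inhibition. For azole controls, MIC-2 (50% growth inhibition) was reported instead. Caspofungin and voriconazole were tested here; other controls came from earlier work.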

[2] = tested on: Candida albicans; experiment: Antifungal activity against Candida albicans ATCC 64124 incubated for 48 hrs by modified CLSI M27-A3 protocol based method; settings: ATCC 64124, 48 h
[3] = tested on: Candida albicans; experiment: Antifungal activity against ITC and FLC-susceptible Candida albicans ATCC MYA-2876 incubated for 48 hrs by modified CLSI M27-A3 protocol based method; settings: ATCC MYA-2876, 48 h
Procedure, shortened: (§2)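 Because these Candida strains show trailing growth, MIC-2 was read, meaning 50% growth inhibition. Caspofungin and voriconazole were tested here; other controls came from earlier work.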

[4] = tested on: Candida albicans; experiment: Antifungal activity against ITC and FLC-resistant Candida albicans ATCC MYA-90819 incubated for 48 hrs by modified CLSI M27-A3 protocol based method; settings: ATCC MYA-90819, 48 h
[5] = tested on: Candida albicans; experiment: Antifungal activity against ITC and FLC-susceptible Candida albicans ATCC MYA-2310 incubated for 48 hrs by modified CLSI M27-A3 protocol based method; settings: ATCC MYA-2310, 48 h
[6] = tested on: Candida albicans; experiment: Antifungal activity against ITC and FLC-resistant Candida albicans ATCC 1237 incubated for 48 hrs by modified CLSI M27-A3 protocol based method; settings: ATCC 1237, 48 h; procedure, shortened: as §2
[7] = tested on: Candida albicans; experiment: Antifungal activity against ITC and FLC-resistant Candida albicans ATCC MYA-1003 incubated for 48 hrs by modified CLSI M27-A3 protocol based method; settings: ATCC MYA-1003, 48 h; procedure, shortened: as §2
[8] = tested on: Nakaseomyces glabratus; experiment: Antifungal activity against Candida glabrata ATCC 2001 incubated for 48 hrs by modified CLSI M27-A3 protocol based method; settings: ATCC 2001, 48 h
[9] = tested on: Pichia kudriavzevii; experiment: Antifungal activity against Candida krusei ATCC 6258 incubated for 48 hrs by modified CLSI M27-A3 protocol based method; settings: ATCC 6258, 48 h; for MIC: read-out: MIC100; procedure, shortened: as §1
[10] = tested on: Candida parapsilosis; experiment: Antifungal activity against Candida parapsilosis ATCC 22019 incubated for 48 hrs by modified CLSI M27-A3 protocol based method; settings: Lodderomyces parapsilosis, ATCC 22019, 48 h; for MIC: read-out: MIC100; procedure, shortened: as §1
[11] = tested on: Aspergillus flavus; experiment: Antifungal activity against Aspergillus flavus ATCC MYA-3631 incubated for 48 hrs by CLSI M38-A2 protocol based method; settings: ATCC MYA-3631, 48 h; for MIC: read-out: MIC100
[12] = tested on: Aspergillus nidulans; experiment: Antifungal activity against Aspergillus nidulans ATCC 38163 incubated for 48 hrs by CLSI M38-A2 protocol based method; settings: ATCC 38163, 48 h; for MIC: read-out: MIC100
[13] = tested on: Aspergillus terreus; experiment: Antifungal activity against Aspergillus terreus ATCC MYA-3633 incubated for 48 hrs by CLSI M38-A2 protocol based method; settings: ATCC MYA-3633, 48 h; for MIC: read-out: MIC100

| Structure (SMILES) | MIC [1] | MIC [9] | MIC [10] | MIC [11] | MIC [12] | MIC [13] | MIC50 [2] | MIC50 [3] | MIC50 [4] | MIC50 [5] | MIC50 [6] | MIC50 [7] | MIC50 [8] | other results |
| --- | --- | --- | --- | --- | --- | --- | --- | --- | --- | --- | --- | --- | --- | --- |
| CC[C@H](C)C[C@H](C)CCCCCCCCC(=O)N[C@H]1C[C@@H](O)[C@@H](NCCN)NC(=O)[C@@H]2[C@@H](O)CCN2C(=O)[C@H]([C@H](O)CCN)NC(=O)[C@H]([C@H](O)[C@@H](O)c2ccc(O)cc2)NC(=O)[C@@H]2C[C@@H](O)CN2C(=O)[C@H]([C@@H](C)O)NC1=O [CASPOFUNGIN] | 0.8 µM (≈ 0.875 µg/mL) | 0.4 µM (≈ 0.437 µg/mL) | 1.6 µM (≈ 1.75 µg/mL) | > 25.8 µM | > 26 µM | > 25.8 µM | – | – | – | – | – | – | – | MIC [2]: 0.2 µM (≈ 0.219 µg/mL); MIC ([3]; read-out: MIC100): 0.05 µM (≈ 0.0547 µg/mL); MIC [4]: 0.1 µM (≈ 0.109 µg/mL); MIC ([5]; read-out: MIC100): 0.1 µM (≈ 0.109 µg/mL); MIC ([6]; read-out: MIC100): 0.2 µM (≈ 0.219 µg/mL); MIC ([7]; read-out: MIC100): 0.4 µM (≈ 0.437 µg/mL); MIC [8]: 0.05 µM (≈ 0.0547 µg/mL) |
| CCCCCCC(O)(Cn1cncn1)c1cccc(F)c1 (stereo unspecified) | > 107 µM | 13.4 µM (≈ 3.9 µg/mL) | 6.7 µM (≈ 1.95 µg/mL) | > 107 µM | 13.4 µM (≈ 3.9 µg/mL) | 107 µM (≈ 31.3 µg/mL) | > 107 µM | 6.7 µM (≈ 1.95 µg/mL) | 6.7 µM (≈ 1.95 µg/mL) | 6.7 µM (≈ 1.95 µg/mL) | 3.3 µM (≈ 0.962 µg/mL) | 107 µM (≈ 31.3 µg/mL) | 26.8 µM (≈ 7.81 µg/mL) | – |
| N[n+]1cnn(CC(=O)c2ccc(Cl)cc2Cl)c1 | > 102 µM | > 102 µM | > 102 µM | > 102 µM | > 102 µM | > 102 µM | > 102 µM | > 102 µM | > 102 µM | > 102 µM | > 102 µM | > 102 µM | > 102 µM | – |
| CC(O)(Cn1cncn1)c1ccc(F)cc1F (stereo unspecified) | > 131 µM | > 131 µM | 16.3 µM (≈ 3.9 µg/mL) | > 131 µM | 131 µM (≈ 31.3 µg/mL) | > 131 µM | > 131 µM | > 131 µM | > 131 µM | > 131 µM | > 131 µM | 65.2 µM (≈ 15.6 µg/mL) | > 131 µM | – |
| CCCC(O)(Cn1cncn1)c1ccc(F)cc1F (stereo unspecified) | 14.6 µM (≈ 3.9 µg/mL) | 0.22 µM (≈ 0.0588 µg/mL) | 0.22 µM (≈ 0.0588 µg/mL) | > 117 µM | 29.2 µM (≈ 7.8 µg/mL) | 58.4 µM (≈ 15.6 µg/mL) | 117 µM (≈ 31.3 µg/mL) | 58.4 µM (≈ 15.6 µg/mL) | 58.4 µM (≈ 15.6 µg/mL) | 29.2 µM (≈ 7.8 µg/mL) | 117 µM (≈ 31.3 µg/mL) | 14.6 µM (≈ 3.9 µg/mL) | > 117 µM | – |
| CC(O)(Cn1cncn1)c1ccc(Cl)cc1Cl (stereo unspecified) | > 115 µM | 14.3 µM (≈ 3.89 µg/mL) | 0.88 µM (≈ 0.239 µg/mL) | > 115 µM | 7.2 µM (≈ 1.96 µg/mL) | > 115 µM | > 115 µM | 28.7 µM (≈ 7.81 µg/mL) | 7.2 µM (≈ 1.96 µg/mL) | > 115 µM | > 115 µM | > 115 µM | 14.3 µM (≈ 3.89 µg/mL) | – |
| CCCCCCC(O)(Cn1cncn1)c1cccc(Cl)c1 (stereo unspecified) | > 102 µM | > 102 µM | > 102 µM | > 102 µM | 12.7 µM (≈ 3.91 µg/mL) | > 102 µM | 102 µM (≈ 31.3 µg/mL) | > 102 µM | 25.3 µM (≈ 7.79 µg/mL) | 25.3 µM (≈ 7.79 µg/mL) | 25.3 µM (≈ 7.79 µg/mL) | > 102 µM | > 102 µM | – |
| CCC(O)(Cn1cncn1)c1ccc(Cl)cc1Cl (stereo unspecified) | 13.6 µM (≈ 3.89 µg/mL) | 3.4 µM (≈ 0.973 µg/mL) | < 0.1 µM | 54.5 µM (≈ 15.6 µg/mL) | 27.3 µM (≈ 7.81 µg/mL) | 13.6 µM (≈ 3.89 µg/mL) | > 109 µM | 3.4 µM (≈ 0.973 µg/mL) | 0.84 µM (≈ 0.24 µg/mL) | 3.4 µM (≈ 0.973 µg/mL) | 3.4 µM (≈ 0.973 µg/mL) | 6.8 µM (≈ 1.95 µg/mL) | 13.6 µM (≈ 3.89 µg/mL) | – |
| CCCCCCCCCCCCC(O)(Cn1cncn1)c1ccc(F)cc1F (stereo unspecified) | > 79.5 µM | > 79.5 µM | 5 µM (≈ 1.97 µg/mL) | > 79.5 µM | 1.2 µM (≈ 0.472 µg/mL) | 9.9 µM (≈ 3.9 µg/mL) | > 79.5 µM | 19.8 µM (≈ 7.79 µg/mL) | > 79.5 µM | 19.8 µM (≈ 7.79 µg/mL) | 19.8 µM (≈ 7.79 µg/mL) | > 79.5 µM | 2.5 µM (≈ 0.984 µg/mL) | – |
| CCC(O)(Cn1cncn1)c1ccc(F)cc1F (stereo unspecified) | 61.6 µM (≈ 15.6 µg/mL) | 30.8 µM (≈ 7.8 µg/mL) | 1.9 µM (≈ 0.481 µg/mL) | > 124 µM | 124 µM (≈ 31.3 µg/mL) | > 124 µM | > 124 µM | 61.6 µM (≈ 15.6 µg/mL) | 124 µM (≈ 31.3 µg/mL) | > 124 µM | > 124 µM | 30.8 µM (≈ 7.8 µg/mL) | > 124 µM | – |
| CCCCCC(O)(Cn1cncn1)c1cccc(F)c1 (stereo unspecified) | > 113 µM | 14.1 µM (≈ 3.91 µg/mL) | 14.1 µM (≈ 3.91 µg/mL) | ≥ 113 µM | 0.87 µM (≈ 0.241 µg/mL) | 14.1 µM (≈ 3.91 µg/mL) | > 113 µM | 14.1 µM (≈ 3.91 µg/mL) | 14.1 µM (≈ 3.91 µg/mL) | 14.1 µM (≈ 3.91 µg/mL) | 14.1 µM (≈ 3.91 µg/mL) | > 113 µM | 28.1 µM (≈ 7.79 µg/mL) | – |
| CCC(C)n1ncn(-c2ccc(N3CCN(c4ccc(OCC5COC(Cn6cncn6)(c6ccc(Cl)cc6Cl)O5)cc4)CC3)cc2)c1=O (stereo unspecified) [ITRACONAZOLE] | – | – | – | – | – | – | > 88.6 µM | 11.1 µM (≈ 7.83 µg/mL) | 44.4 µM (≈ 31.3 µg/mL) | 44.4 µM (≈ 31.3 µg/mL) | 44.4 µM (≈ 31.3 µg/mL) | 44.4 µM (≈ 31.3 µg/mL) | 11.1 µM (≈ 7.83 µg/mL) | MIC50 [1]: 0.71 µM (≈ 0.501 µg/mL); MIC50 [9]: 0.68 µM (≈ 0.48 µg/mL); MIC50 [10]: 0.17 µM (≈ 0.12 µg/mL); MIC50 [11]: 0.68 µM (≈ 0.48 µg/mL); MIC50 [12]: 0.28 µM (≈ 0.198 µg/mL); MIC50 [13]: 1.4 µM (≈ 0.988 µg/mL) |
